This note sets out measurements from ChEMBL document CHEMBL1765030, “Discovery and preclinical evaluation of a novel class of cytotoxic propynoic acid carbamoyl methyl amides (PACMAs)” (J Med Chem, 2011).

The source made the active and inactive calls. The rule behind the calls is not given here.

A short description of data set [1]: Octanol-water distribution coefficient, log P of the compound. Type of data set: physicochemical.
A further data set concerns 5637. Description: Cytotoxicity against human 5637 cells after 72 hrs by MTT assay. The format is functional, cell-based. The following applies: Homo sapiens, 5637, 72 h. In general terms: Tetrazolium dyes change colour on reduction, which living cells bring about.
The subject of the next data set is UMUC3. Put plainly: Cytotoxicity against human UM-UC-3 cells after 72 hrs by MTT assay. The format is functional, cell-based. The following applies: UMUC3, 72 h. The procedure, abridged:
(§1)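 Cells were attached overnight, then continuously exposed to drug for 72 h. MTT (0.5 mg/mL final) was added for 4 h at 37 °C, formazan dissolved in DMSO, and A570 read; all in triplicate. IC50 came from log(concentration) vs % cells killed. Media: RPMI-1640 for HT29, HCT116 p53+/+ and p53−/−, and HEY; DMEM for MDA-MB-435 and UMUC3; all with 10% FBS, 37 °C, 5% CO₂.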

The subject of the next data set is NCI/ADR-RES. Put plainly: Cytotoxicity against human NCI/ADR-RES cells after 72 hrs by MTT assay. Type of data set: functional, cell-based.
Data set [2] deals with MDA-MB-435. Description: Cytotoxicity against human MDA-MB-435 cells at 1 uM after 24 hrs using crystal violet staining by colony formation assay. Type of data set: functional, cell-based. A digest of the protocol: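 Cells were plated at 1000 per well, attached overnight, and exposed to 1 μM for 24 h. They were then washed and grown in fresh medium for 8–10 days until colonies formed, fixed in 1% glutaraldehyde for 30 min, and stained with 2% crystal violet for 30 min. Vehicle was DMSO.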

The test system of another data set is HT-29. Put plainly: Cytotoxicity against human HT-29 cells after 72 hrs by MTT assay. The format is functional, cell-based. The following applies: HT-29, 72 h. The procedure, abridged:
as §1

In data set [3] the test system is HCT-116. Description: Cytotoxicity against human HCT116 cells […] after 72 hrs by MTT assay. Type of data set: functional, cell-based. The note with it: HCT-116, 72 h. A digest of the protocol: as §1
Data set [4] has as its system MDA-MB-435. Description: Cytotoxicity against human MDA-MB-435 cells after 72 hrs by MTT assay. Type of data set: functional, cell-based. The note with it: MDA-MB-435, 72 h. A digest of the protocol:
as §1

Data set [5] concerns HCT-116. Description: Cytotoxicity against p53 deficient human HCT116 cells […] after 72 hrs by MTT assay. The note with it: HCT-116, 72 h. Type of data set: functional, cell-based. A digest of the protocol: as §1
The next data set concerns HEY. Put plainly: Cytotoxicity against human HEY cells after 72 hrs by MTT assay. Type of data set: functional, cell-based. The procedure, abridged: as §1

Usually logP stands for the decadic logarithm of the partition coefficient of the neutral form, usually between octanol and water. Higher therefore signals a more lipophilic compound. With `CC[C@@]1(O)C(=O)OCc2c1cc1n(c2=O)Cc2cc3ccccc3nc2-1` [CAMPTOTHECIN], the logP in data set [1] was 1.67.
As usually defined, the IC50 is the point on the concentration scale where inhibition reaches its midpoint. A higher IC50 goes with weaker potency in that assay. In the case of `C#CC(=O)N(c1cccc(C(F)(F)F)c1)C(C(=O)NC1CCCCC1)c1cccs1` (stereo not drawn), the IC50 in the data set with 5637 is 1.6 µM; in the data set on UMUC3 it was over 20 µM; with NCI/ADR-RES, 0.4 µM; with HT-29, 6 µM; with HCT-116 [3] it was 8.3 µM; in the data set on MDA-MB-435 [4], 6.9 µM. For the same compound, the IC50 in the data set with HCT-116 [5] is 10.4 µM; in the data set with HEY, 5.2 µM. The result in the data set on MDA-MB-435 [2] was Active. Further, in data set [1], the logP is 3.88.
As to `COc1cccc2c1C(=O)c1c(O)c3c(c(O)c1C2=O)C[C@@](O)(C(=O)CO)C[C@@H]3O[C@H]1C[C@H](N)[C@H](O)[C@H](C)O1` [DOXORUBICIN], the result in the data set on MDA-MB-435 [2] was Active. The compound further yielded a logP in data set [1] of -0.82.
As for `C#CC(=O)N(c1cccc(OC)c1)C(C(=O)NC1CCCC1)c1cccs1` (stereo not drawn), the IC50 in the data set on 5637 came to 0.3 µM; in the data set on UMUC3, 6.9 µM; in the data set with NCI/ADR-RES it was 0.3 µM; in the data set with HT-29, 2.3 µM; in the data set with HCT-116 [3], 7.2 µM; with MDA-MB-435 [4], 1.7 µM. Moreover, the IC50 in the data set with HCT-116 [5] amounted to 5.6 µM; with HEY, 1.9 µM. Further, the result with MDA-MB-435 [2] was Active. In addition, the logP in [1] came to 2.55.
`C#CC(=O)N(c1ccccc1F)C(C(=O)NC1CCCCC1)c1ccccc1F` (stereo not drawn): the IC50 with 5637 was 2.1 µM; with UMUC3, over 20 µM; in the data set with NCI/ADR-RES, 0.4 µM; in the data set on HT-29, 7.7 µM; in the data set on HCT-116 [3] it was 11.9 µM; in the data set on MDA-MB-435 [4] it was 6.5 µM. Moreover, the IC50 in the data set on HCT-116 [5] was 10.1 µM; in the data set with HEY, 5.6 µM. For the same compound, the outcome in the data set with MDA-MB-435 [2] was Active. The compound further registered a logP in data set [1] of 4.17.
Regarding `C#CC(=O)N(c1cc(OC)cc(OC)c1)C(C(=O)NC1CCCC1)c1ccc(OC)cc1` (stereo not drawn), the IC50 in the data set on 5637 was 1.9 µM; with UMUC3, over 20 µM; with NCI/ADR-RES it was 0.3 µM; in the data set with HT-29, 2.1 µM; in the data set with HCT-116 [3] it was 15 µM; in the data set on MDA-MB-435 [4], 2.4 µM. For the same compound, the IC50 in the data set on HCT-116 [5] was over 20 µM; in the data set on HEY, 2.3 µM. In addition, in the data set on MDA-MB-435 [2], the result was Active. Further, the logP in data set [1] amounted to 2.33.
For the compound `C#CC(=O)N(c1ccc2c(c1)OCCO2)C(C(=O)NC1CCCC1)c1ccccc1` (stereo not drawn), the IC50 with 5637 is 1.9 µM; in the data set with UMUC3 it was over 20 µM; with NCI/ADR-RES, 0.3 µM; with HT-29 it was 3.2 µM; in the data set on HCT-116 [3] it was 17.3 µM; in the data set on MDA-MB-435 [4] it was 1.8 µM. The half-inhibitory concentration (IC50) with HCT-116 [5] was over 20 µM; with HEY, 4.1 µM. Moreover, the result in the data set on MDA-MB-435 [2] was Active. Besides, the lipophilicity (logP) in data set [1] was 2.62.
For the compound `C#CC(=O)N(Cc1ccc2c(c1)OCO2)C(C(=O)NCc1ccccc1)c1ccccc1F` (stereo not drawn), the IC50 is 2.8 µM in the data set on 5637; over 20 µM with UMUC3; 1.3 µM in the data set with NCI/ADR-RES; over 10 µM with HT-29; over 10 µM in the data set with HCT-116 [3]; over 10 µM in the data set on MDA-MB-435 [4]. For the same compound, the IC50 in the data set with HCT-116 [5] is over 20 µM; in the data set with HEY it was over 10 µM. Also, the result with MDA-MB-435 [2] was Active. For the same compound, in [1], the logP amounted to 3.32.
`C#CC(=O)N(c1cc(OC)ccc1OC)C(C(=O)NC1CCCC1)c1cccs1` (stereo not drawn): the IC50 with 5637 turned out to be 0.3 µM; in the data set on UMUC3, 5.7 µM; with NCI/ADR-RES, 0.3 µM; in the data set with HT-29 it was 1.6 µM; with HCT-116 [3] it was 5.7 µM; in the data set with MDA-MB-435 [4], 0.5 µM. Also, the IC50 with HCT-116 [5] stood at 4.7 µM; in the data set on HEY it was 1.5 µM. In the data set on MDA-MB-435 [2], the result was Active. Further, in data set [1], the logP was 2.26.
Take `C#CC(=O)N(c1cccc(C(F)(F)F)c1)C(C(=O)NCc1ccccc1)c1cccs1` (stereo not drawn): the IC50 was 1.2 µM in the data set on 5637; over 20 µM in the data set with UMUC3; 0.7 µM in the data set with NCI/ADR-RES; 7.3 µM in the data set with HT-29; 9 µM in the data set with HCT-116 [3]; 4.2 µM in the data set on MDA-MB-435 [4]. Moreover, the figures for the IC50 in the data set with HCT-116 [5] and in the data set with HEY were 16.1 µM and 7.1 µM, respectively. The outcome in the data set on MDA-MB-435 [2] was Active. Moreover, the logP in data set [1] came out at 3.86.
As for `C#CC(=O)N(c1ccc(OC)cc1OC)C(C(=O)NC1CCCC1)c1cccs1` (stereo not drawn), the IC50 in the data set on 5637 was 1.7 µM; with UMUC3, over 20 µM; in the data set with NCI/ADR-RES, 0.4 µM; in the data set on HT-29 it was 2.3 µM; with HCT-116 [3], 6.9 µM; in the data set with MDA-MB-435 [4] it was 1.7 µM. Also, the results for the IC50 in the data set on HCT-116 [5] and with HEY were 7 µM and 4.1 µM, respectively. Besides, the outcome in the data set with MDA-MB-435 [2] was Active. The compound further yielded a logP in data set [1] of 2.26.
As to `C#CC(=O)N(c1ccc2ccccc2c1)C(C(=O)NC1CCCC1)c1ccccc1` (stereo not drawn), the concentration for half-maximal inhibition (IC50) was 0.5 µM in the data set with 5637; over 20 µM with UMUC3; 0.3 µM in the data set on NCI/ADR-RES; 4.9 µM in the data set on HT-29; 6.8 µM in the data set with HCT-116 [3]; 7.3 µM with MDA-MB-435 [4]. The concentration for half-maximal inhibition (IC50) in the data set on HCT-116 [5] turned out to be 7.4 µM; in the data set with HEY, 1.7 µM. In addition, the outcome with MDA-MB-435 [2] was Active. Also, the log partition coefficient (logP) in data set [1] was 4.11.
Regarding `C#CC(=O)N(c1ccc(-n2cnnn2)c(C)c1)C(C(=O)NC1CCCC1)c1ccccc1` (stereo not drawn), the IC50 in the data set on 5637 is 0.4 µM; in the data set with UMUC3, 7.8 µM; with NCI/ADR-RES, 1 µM; in the data set with HT-29, 1.5 µM; in the data set with HCT-116 [3], 7.2 µM; in the data set with MDA-MB-435 [4] it was 0.6 µM. The IC50 with HCT-116 [5] worked out at 5.7 µM; in the data set with HEY, 1.9 µM. Besides, the result in the data set with MDA-MB-435 [2] was Active. This compound yielded a logP in [1] of 3.54.
For the compound `C#CC(=O)N(c1ccc(OC)c(OC)c1)C(C(=O)NC1CCCC1)c1cccs1` (stereo not drawn), the IC50 in the data set on 5637 is 2 µM; in the data set on UMUC3 it was over 20 µM; in the data set on NCI/ADR-RES, 0.9 µM; with HT-29 it was 5.5 µM; in the data set on HCT-116 [3] it was 7.7 µM; in the data set on MDA-MB-435 [4] it was 2 µM. The IC50 is 9.6 µM in the data set with HCT-116 [5] and 3.4 µM with HEY. Further, the outcome with MDA-MB-435 [2] was Active. The logP in data set [1] came out at 2.26.
For `C#CC(=O)N(c1cccc(C(F)(F)F)c1)C(C(=O)NC1CCCC1)c1ccc(F)cc1` (stereo not drawn), the IC50 in the data set on 5637 was 0.5 µM; with UMUC3, 8 µM; in the data set on NCI/ADR-RES, 0.4 µM; in the data set with HT-29 it was 4.8 µM; in the data set with HCT-116 [3], 7.5 µM; with MDA-MB-435 [4] it was 5.2 µM. The figures for the IC50 in the data set with HCT-116 [5] and in the data set on HEY were 6.9 µM and 2.4 µM, respectively. In the data set on MDA-MB-435 [2], the result was Active. In data set [1], the logP was determined as 4.38.
Take `C#CC(=O)N(Cc1ccco1)C(C(=O)NC1CCCC1)c1ccccc1F` (stereo not drawn): the 50% inhibitory concentration (IC50) in the data set with 5637 was 2.9 µM; in the data set on UMUC3 it was over 20 µM; with NCI/ADR-RES it was 1.2 µM; in the data set on HT-29 it was over 10 µM; with HCT-116 [3] it was 10.5 µM; with MDA-MB-435 [4], 1.7 µM. Further, the values for the IC50 in the data set on HCT-116 [5] and in the data set with HEY were 13 µM and 4.3 µM, respectively. In addition, the outcome with MDA-MB-435 [2] was Active. This compound also came in with a lipophilicity (logP) in data set [1] of 2.39.
